ChEMBL document CHEMBL4196178, “Structure-Based Drug Design of Potent Pyrazole Derivatives against Rhinovirus Replication” (J Med Chem, 2018)

Assay: Selectivity index, ratio of CC50 for human HeLa Rh cells to EC50 for Rhinovirus B14 capsid infected in human HeLa Rh cells
Format: toxicity, cell-based
Settings: read-out: Ratio CC50/EC50
Summary of the method: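 SI = CC₅₀/EC₅₀ for RV-B14 in HeLa Rh cells, both from the same 3-day 35 °C MTS CPE assay. CC₅₀ was obtained by light-microscope scoring of compound-treated uninfected cells, and EC₅₀ from MTS dose-response. Both values were derived by logarithmic interpolation and reported as median ± median absolute deviation.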

**Q.** With O=[N+]([O-])c1cc(-c2cncs2)ccc1CC(O)c1ccc(-n2cncn2)cc1 (racemic) as the molecule, how does the selectivity ratio read?
**A.** The selectivity ratio was 110.

**Q.** With COC(=O)c1ccc(CC(O)c2ccc(-c3ccncc3)cc2)c([N+](=O)[O-])c1 (racemic) as the molecule, how does the selectivity ratio read?
**A.** Its selectivity ratio is > 41.

**Q.** With Cn1nc(C(F)(F)F)cc1-c1ccc(CC(O)c2ccc(-n3cccn3)cc2)c([N+](=O)[O-])c1 (racemic) as the molecule, how does the selectivity ratio read?
**A.** Its selectivity ratio is 29.

**Q.** For O=[N+]([O-])c1cc(-c2ccco2)ccc1CC(O)c1ccc(-c2ccncc2)cc1 (racemic), which selectivity ratio is on record?
**A.** Its selectivity ratio is > 72.

**Q.** Which selectivity ratio does the source give for O=[N+]([O-])c1cc(Cl)ccc1CC(O)c1ccc(-n2cccn2)cc1 (racemic) here?
**A.** The selectivity ratio was > 781.

Assay: Cytotoxicity against human HeLa Rh cells assessed as reduction in cell viability after 3 days by MTS assay
Format: cell-based
Settings: not given

**Q.** With O=[N+]([O-])c1cc(-c2cncs2)ccc1CC(O)c1ccc(-n2cncn2)cc1 (racemic) as the molecule, how does the CC50 at 72 h read?
**A.** Its CC50 at 72 h is 44 µM.

**Q.** With COC(=O)c1ccc(CC(O)c2ccc(-c3ccncc3)cc2)c([N+](=O)[O-])c1 (racemic) as the molecule, how does the CC50 at 72 h read?
**A.** Its CC50 at 72 h is > 264 µM.

**Q.** With Cn1nc(C(F)(F)F)cc1-c1ccc(CC(O)c2ccc(-n3cccn3)cc2)c([N+](=O)[O-])c1 (racemic) as the molecule, how does the CC50 at 72 h read?
**A.** The CC50 at 72 h was 14 µM.

**Q.** Which CC50 at 72 h does the source give for O=[N+]([O-])c1cc(-c2ccco2)ccc1CC(O)c1ccc(-c2ccncc2)cc1 (racemic) here?
**A.** The CC50 at 72 h was > 86 µM.

**Q.** With O=[N+]([O-])c1cc(Cl)ccc1CC(O)c1ccc(-n2cccn2)cc1 (racemic) as the molecule, how does the CC50 at 72 h read?
**A.** Its CC50 at 72 h is > 100 µM.
